Assay results reported in ChEMBL document CHEMBL1649390, “New (RS)-benzoxazepin-purines with antitumour activity: The chiral switch from (RS)-2,6-dichloro-9-[1-(p-nitrobenzenesulfonyl)-1,2,3,5-tetrahydro-4,1-benzoxazepin-3-yl]-9H-purine” (Eur J Med Chem, 2011).

Experiments:
MCF7 [1] = assay: Induction of apoptosis in human MCF7 cells assessed as early apoptotic cells at IC50 concentration after 48 hrs using V-FITC and propidium iodide staining by flow cytometry relative to control; assay type: functional
Mus musculus [2] = assay: Acute toxicity in BALB/c mouse assessed as mortality up to 200 mg/kg, ip after 2 weeks; assay type: organism-based; design: dose 200 mg/kg, route intraperitoneal; settings: in vivo, 336 h
Outline: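 Six-week-old female BALB/c mice (about 20 g) were given a single i.p. bolus at 50, 75, 100, 150 and 200 mg/kg (n = 25), dissolved in 0.25 mL of 0.9% NaCl/DMSO. Vehicle controls received saline or DMSO alone. Mice were weighed and scored twice weekly for 2 weeks for systemic toxicity (listlessness, weight loss) and local toxicity (alopecia, skin reaction, leg motility).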

MCF7 [3] = assay: Induction of apoptosis in human MCF7 cells assessed as necrotic cells at IC50 concentration after 24 hrs using V-FITC and propidium iodide staining by flow cytometry (reference value: 9.55 +/- 0.21 %); assay type: functional
MDA-MB-231 [4] = assay: Cytotoxicity against human MDA-MB-231 cells expressing high level of p53 […]; assay type: functional, cell-based
[5] = Cytotoxicity against human MCF10A cells […] by SRB assay; assay type: cell-based; settings: MCF-10A
MCF7 [6] = assay: Induction of apoptosis in human MCF7 cells assessed as viable cells at IC50 concentration after 48 hrs using V-FITC and propidium iodide staining by flow cytometry (reference value: 86.26 +/- 7.25 %)
MCF7 [7] = assay: Cytotoxicity against human MCF7 cells expressing wild type p53 and ras mutant […]; assay type: functional, cell-based
[8] = Cell cycle arrest in human MCF10A cells assessed as accumulation at S phase after 48 hrs using propidium iodide staining by flow cytometry (reference value: 21.78 +/- 0.46 %); assay type: ADME, cell-based; settings: mcf-10a
Mus musculus [9] = assay: Acute toxicity in BALB/c mouse assessed as mortality up to 50 mg/kg, po after 2 weeks; assay type: organism-based; design: dose 50 mg/kg, route oral; settings: in vivo, 336 h
Outline: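 Female BALB/c mice, six weeks old (about 20 g), were dosed once by gavage at 0.05, 0.5, 5 and 50 mg/kg (n = 25) in 0.25 mL of 0.9% NaCl/DMSO. Controls received saline or DMSO alone. Body weight and signs of systemic toxicity (listlessness, weight loss) and local toxicity (alopecia, skin reaction, leg motility) were checked twice weekly over 2 weeks.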

MCF7 [10] = assay: Induction of apoptosis in human MCF7 cells assessed as early apoptotic cells at IC50 concentration after 24 hrs using V-FITC and propidium iodide staining by flow cytometry relative to control; assay type: functional
MCF7 [11] = assay: Induction of apoptosis in human MCF7 cells assessed as late apoptotic cells at IC50 concentration after 24 hrs using V-FITC and propidium iodide staining by flow cytometry (reference value: 1.11 +/- 0.24 %); assay type: functional
[12] = Cell cycle arrest in human MCF10A cells assessed as accumulation at G2/M phase after 48 hrs using propidium iodide staining by flow cytometry (reference value: 12.55 +/- 0.68 %); assay type: ADME, cell-based; settings: mcf-10a
MCF7 [13] = assay: Induction of apoptosis in human MCF7 cells assessed as late apoptotic cells at IC50 concentration after 24 hrs using V-FITC and propidium iodide staining by flow cytometry (reference value: 0.03 +/- 0.01 %); assay type: functional
MCF7 [14] = assay: Induction of apoptosis in human MCF7 cells assessed as necrotic cells at IC50 concentration after 48 hrs using V-FITC and propidium iodide staining by flow cytometry (reference value: 12.61 +/- 7.50 %); assay type: functional
MDA-MB-231 [15] = assay: Cell cycle arrest in human MDA-MB-231 cells assessed as accumulation at G0/G1 phase after 48 hrs using propidium iodide staining by flow cytometry (reference value: 42.06 +/- 0.01 %); assay type: functional
[16] = Cell cycle arrest in human MCF10A cells assessed as accumulation at G0/G1 phase after 48 hrs using propidium iodide staining by flow cytometry (reference value: 65.70 +/- 1.14 %); assay type: ADME, cell-based; settings: mcf-10a
MCF7 [17] = assay: Cell cycle arrest in human MCF7 cells assessed as accumulation at G2/M phase after 48 hrs using propidium iodide staining by flow cytometry (reference value: 1.57 +/- 2.12 %); assay type: functional
MDA-MB-231 [18] = assay: Cell cycle arrest in human MDA-MB-231 cells assessed as accumulation at G2/M phase after 48 hrs using propidium iodide staining by flow cytometry (reference value: 31.59 +/- 0.03 %); assay type: functional
MCF7 [19] = assay: Induction of apoptosis in human MCF7 cells assessed as cell viability at IC50 concentration after 24 hrs using V-FITC and propidium iodide staining by flow cytometry (reference value: 90.42 +/- 0.63 %); assay type: functional
[20] = Therapeutic index, ratio of IC50 for human MCF10A cells to IC50 for human MCF7 cells expressing wild type p53 and ras mutant; assay type: cell-based; settings: MCF10A cells versus MCF7 cells (wild type p53, ras mutant), read-out: Ratio IC50
Outline: (§1)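 Ratio of IC50 in non-tumour MCF-10A to IC50 in the tumour line, both from the SRB growth assay described for cytotoxicity.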

MCF7 [21] = assay: Cell cycle arrest in human MCF7 cells assessed as accumulation at G0/G1 phase after 48 hrs using propidium iodide staining by flow cytometry (reference value: 89.88 +/- 1.73 %); assay type: functional
[22] = Therapeutic index, ratio of IC50 for human MCF10A cells to IC50 for human MDA-MB-231 cells expressing high level of p53; assay type: cell-based; settings: MCF10A cells versus MDA-MB-231 cells (high level of p53), read-out: Ratio IC50; outline: as §1
MDA-MB-231 [23] = assay: Cell cycle arrest in human MDA-MB-231 cells assessed as accumulation at S phase after 48 hrs using propidium iodide staining by flow cytometry (reference value: 26.35 +/- 0.03 %); assay type: functional
MCF7 [24] = assay: Cell cycle arrest in human MCF7 cells assessed as accumulation at S phase after 48 hrs using propidium iodide staining by flow cytometry (reference value: 8.55 +/- 0.40 %); assay type: functional

O=[N+]([O-])c1ccc(S(=O)(=O)N2CC(n3cnc4c(Cl)nc(Cl)nc43)OCc3ccccc32)cc1 (racemic)
Activity (MCF7 [1]): 23.38% | Activity (Mus musculus [2]): Non-toxic | Activity (MCF7 [3]): 4.93% | IC50 (MDA-MB-231 [4]): 166 nM | IC50 [5]: 1820 nM | viability (MCF7 [6]): 46.65% | IC50 (MCF7 [7]): 355 nM | Activity [8]: 22.14% | Activity (Mus musculus [9]): Non-toxic | Activity (MCF7 [10]): 0.66% | Activity (MCF7 [11]): 13.84% | Activity [12]: 11.92% | Activity (MCF7 [13]): 0.23% | Activity (MCF7 [14]): 16.13% | Activity (MDA-MB-231 [15]): 45.4% | Activity [16]: 65.94% | Activity (MCF7 [17]): 1.57% | Activity (MDA-MB-231 [18]): 25.4% | Activity (MCF7 [19]): 94.16% | selectivity ratio [20]: 5.14 | Activity (MCF7 [21]): 87.2% | selectivity ratio [22]: 11 | Activity (MDA-MB-231 [23]): 29.36% | Activity (MCF7 [24]): 8.55%
